From PubChem BioAssay
Shown is part of a subset that was picked to be rich in hits.
Ecoli tolC: growth inhibitors of E. coli BW25113 tolC mutant. OD615. growth inhibition, % at 10 µM (by protocol). hit rate 2.2% among 65,000. AID 573;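 active = growth inhibition at or above a cutoff equal to the mean over every tested compound plus 3 SD, cut at about 60% in these data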;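 also: growth measured after 20 h incubation at 37 °C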
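System: E. coli ΔtolC::kan strain BW25113; Buffer or medium: LB broth supplemented with 50 µg/mL kanamycin; Compound: 10 µM final, single dose; Incubation: bacterial growth with compound for 20 h at 37 °C; Signal: A615 absorbance measurement; Evaluation: growth inhibition in percent.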
MMP-13 inhibitor: MMP13 (human) collagenase inhibition; inhibition, % at 4 µM; P45452; AID 570; hit rate 0.07% among 65,000; MMP-13 fTHP FRET cleavage, Mca fluorescence;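 active = inhibition above the mean of compound-free control plate wells plus 3 SD, cut at about 14% in these data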
E coli RNAP: blocks E. coli RNA polymerase transcription | P0A8V2 | fluorescence transcription assay | inhibition, %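 (tested at 10 µM)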 | hit rate 0.2% among 62,000; in the data active = inhibition above about 20%
Ecoli WT expand: blocks growth of wild type E. coli BW25113. OD600 absorbance. hit rate 0.15% among 98,000. growth inhibition, % at 100 µM. AID 710;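 active = growth inhibition above about 50% at one test dose, limit read from the data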;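 also: growth measured after 20 h incubation at 37 °C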
BAP1 block: human BAP1 deubiquitinase inhibition; Q92560; recombinant BAP1, Ub-AMC hydrolysis fluorescence kinetic; hits give low values; calls only at 20 µM; hit rate 0.48% among 72,000;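 active = activity remaining at or below 50% of control, provided the compound also passes the data quality filters; inactive = the rest, including low values that fail the filters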
Target sequence (Q92560 whole entry, looked up): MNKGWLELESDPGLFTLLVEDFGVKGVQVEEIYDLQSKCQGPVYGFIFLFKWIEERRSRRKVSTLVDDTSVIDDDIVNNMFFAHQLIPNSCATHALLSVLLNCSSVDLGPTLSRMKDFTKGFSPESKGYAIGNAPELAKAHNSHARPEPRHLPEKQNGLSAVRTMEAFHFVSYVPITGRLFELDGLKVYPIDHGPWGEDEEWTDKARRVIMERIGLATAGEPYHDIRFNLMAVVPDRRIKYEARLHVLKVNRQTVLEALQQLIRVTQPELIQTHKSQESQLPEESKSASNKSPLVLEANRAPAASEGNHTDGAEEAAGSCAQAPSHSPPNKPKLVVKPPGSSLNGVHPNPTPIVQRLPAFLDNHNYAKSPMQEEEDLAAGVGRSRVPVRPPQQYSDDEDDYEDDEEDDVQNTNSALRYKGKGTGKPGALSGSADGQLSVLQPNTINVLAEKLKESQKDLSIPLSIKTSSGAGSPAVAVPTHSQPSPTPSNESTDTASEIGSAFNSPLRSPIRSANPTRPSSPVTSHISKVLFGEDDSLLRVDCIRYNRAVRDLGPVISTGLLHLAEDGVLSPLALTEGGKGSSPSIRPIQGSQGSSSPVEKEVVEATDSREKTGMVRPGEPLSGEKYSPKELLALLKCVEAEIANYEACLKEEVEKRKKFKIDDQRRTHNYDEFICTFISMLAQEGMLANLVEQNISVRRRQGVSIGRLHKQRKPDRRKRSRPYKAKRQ
AP complement: alternative pathway complement inhibition, orthogonal assay | Human serum alternative complement pathway, LPS-coated ELISA, C3 deposition; tested in compound mixtures | inhibition, % at 5 µM | hit rate 0.08% among 62,000 | AID 1235;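 active = inhibition above 30% in each of the two pooled mixtures holding the compound, so the lower value exceeds 30%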
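Test system – human serum alternative complement pathway, C3 deposition on LPS-coated wells · Buffer or medium – diluted human serum in Mg2+-EGTA GVB++ · Compound dosing – 5 µM each compound, pools of ten, 50 µM per pool · Schedule – 1 h serum-compound exposure at 37 °C · Measured by – Anti-C3 ELISA, OD 450 nm · Read-out basis – percent inhibition of C3 deposition onto LPS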
Numbers stand for hits; n = inactive; x = no result shown; + = active, no number.

SMILES	Ecoli tolC	MMP-13 inhibitor	E coli RNAP	Ecoli WT expand	BAP1 block	AP complement
Fc1ccc(-c2cc(C(F)(F)F)nc(NCC3CCCO3)n2)cc1 (centres undefined)	100	n	n	n	n	n
C=CCn1c(SCC(=O)Nc2ccc3c(c2)CCC3)nnc1-c1cccs1	77	n	n	n	n	n
CN(Cc1ccccc1)c1nc2c(c(=O)n(C)c(=O)n2C)n1CCCc1ccccc1	100	n	n	n	n	n
CC1COC(c2cccn2Cc2ccccc2Cl)=N1 (centres undefined)	n	n	n	n	n	n
CCOC(=O)CSC1=C(C#N)C(c2ccco2)C(C(=O)Nc2cccc(C(F)(F)F)c2)=C(C)N1 (centres undefined)	61	n	n	n	n	n
O=C(Nc1ccccc1)Nc1ccc(S(=O)(=O)N2CCCCC2)cc1	100	n	n	n	n	n
Cc1oc(C(C)(C)C)cc1C(=O)NCCNc1c(Cl)cccc1[N+](=O)[O-]	x	x	x	x	n	x
CCOC(=O)C1=C(C)Nc2ncnn2C1c1c[nH]c2ccccc12 (centres undefined)	n	n	n	n	n	n
CCCCn1c(=O)n(Cc2cccc(F)c2)c(=O)c2c1ncn2Cc1ccco1	65	n	n	n	n	n
CC(C)(C)n1nnnc1C(c1cccs1)N1CCCc2ccccc21 (centres undefined)	82	n	n	n	n	n
CCn1c(CNc2ccccc2Cl)nnc1SCC(=O)OC1CCCCC1	73	n	n	n	n	n
CCc1c(C#N)c(SCc2c(C)noc2C)nc2c1C(=O)CC(C)(C)C2	63	n	n	x	n	n
Fc1ccc(-c2nc(-c3ccccc3)c3ccccn23)cc1	x	x	x	x	n	x
CC(=O)Nc1cccc(NC(=O)c2ccccc2Br)c1	x	x	x	x	n	x
Cc1cc(/C=C(/C#N)c2cccc(Cl)c2)c(C)n1C	x	x	x	n	x	x
O=C(Nc1cccc2ccccc12)c1cc2ccccc2o1	x	x	x	x	n	x
Cc1ccccc1Cn1c(C(=O)OC(C)C)cc2c1ccn2C	x	x	x	n	x	x
CCOC(=O)c1cccc(NC(=O)COc2ccc(OC)cc2)c1	x	x	x	x	n	x
CC1=C(/C=C/C(C)=C/C=C/C(C)=C/C(=O)Nc2ccc(O)cc2)C(C)(C)CCC1	x	x	x	x	+	x
CC1=C(C(=O)OC(C)C)C(c2c[nH]c3ccccc23)n2ncnc2N1 (centres undefined)	99	n	n	n	n	n
O=c1n(Cc2ccc(Cl)cc2)c2sc3c(c2c2ncnn12)CCCC3	75	n	n	n	n	n
O=C(Nc1ccc(S(=O)(=O)N2CCCCC2)cc1)c1ccccc1Cl	x	x	x	n	x	x
Cc1ccc(OCC(O)Cn2c(=N)n(Cc3ccccc3)c3ccccc32)cc1 (centres undefined)	x	x	x	n	x	x
COC(=O)c1oc2ccc(Br)cc2c1NC(=O)c1ccccc1	x	n	n	n	n	n
CCOC(=O)Cn1nnnc1CN(Cc1cccs1)Cc1cc2cc(C)cc(C)c2[nH]c1=O	x	x	x	n	x	x
SMILES	Ecoli tolC	MMP-13 inhibitor	E coli RNAP	Ecoli WT expand	BAP1 block	AP complement
COCCN(CCOC)c1ncnc2c1cnn2-c1ccccc1	n	n	n	x	n	n
CCc1c(O)nc(SCC(=O)Nc2ccccc2)n(-c2ccccc2)c1=O	n	n	x	n	n	n
O=C(c1ccco1)N1CCN(c2c(-c3ccccc3)c3cc(Cl)ccc3[nH]c2=O)CC1	70	n	n	n	x	n
Cc1ccc(Cl)cc1N1CCN(C(=O)COc2ccc(S(=O)(=O)NC(C)C)cc2)CC1	63	n	n	n	n	n
CCOc1ccc(-c2nc(C#N)c(N3CCCCCC3)o2)cc1	68	n	n	n	x	n
CC(C)C1O/C(=N/C(=O)Nc2ccc(Cl)c(Cl)c2)NC1=O (centres undefined)	98	n	n	53	n	n
Cc1cc(Nc2ccc(F)cc2)n2nc(C)nc2n1	n	n	22	n	n	n
Cc1ccc2[nH]c(=O)c(CN(Cc3ccc4c(c3)OCO4)Cc3nnnn3C3CCCC3)cc2c1	62	n	n	n	x	n
CCn1c(CNc2ccccc2Cl)nnc1SCCN1CCCCC1	n	n	n	n	n	n
Cc1c(N2C(=O)c3ccc(Br)cc3C2=O)c(=O)n(-c2ccccc2)n1C	x	x	x	n	x	x
COc1ccc(C(=O)N2c3cc4c(cc3C(C)=CC2(C)C)OCO4)cc1	74	n	n	n	n	n
COC(=O)c1ccsc1NC(=O)CN1CCN(c2ccc(F)cc2)CC1	70	n	n	n	n	n
Cc1ccc(C(=O)Nc2cc(N)ccc2N)cc1	x	x	x	x	n	x
Cc1sc2ncn(-n3c(C)ccc3C)c(=O)c2c1C	n	n	n	n	x	n
CC(NS(=O)(=O)c1ccc(F)cc1)C(c1cccs1)N1CCN(C)CC1 (centres undefined)	n	n	21	x	n	n
CCCCCOC(=O)C1=C(C)N(C)C(=O)NC1c1ccccc1Cl (centres undefined)	x	x	x	x	n	x
COc1ccc(C2CC(c3ccccc3)Nc3nc(NC(=O)c4cccs4)nn32)cc1 (centres undefined)	n	n	n	n	n	n
